Hits are enriched below; roughly 2.3% of the tested compounds scored in any of these assays.
NPY-Y1 PAM-ag: potentiates or activates human NPY-Y1 receptor | P25929 | NPY-Y1 expressing cells, potentiator/agonist activation | activation, % at 3.6 µM | 220,000 tested, 0.37% active | AID 1304; in the data active = activation above about 33%, passing the limit was not always enough;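 also: cells stimulated with NPY at EC10 then isoproterenol at EC100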
Target sequence (P25929 whole entry, looked up): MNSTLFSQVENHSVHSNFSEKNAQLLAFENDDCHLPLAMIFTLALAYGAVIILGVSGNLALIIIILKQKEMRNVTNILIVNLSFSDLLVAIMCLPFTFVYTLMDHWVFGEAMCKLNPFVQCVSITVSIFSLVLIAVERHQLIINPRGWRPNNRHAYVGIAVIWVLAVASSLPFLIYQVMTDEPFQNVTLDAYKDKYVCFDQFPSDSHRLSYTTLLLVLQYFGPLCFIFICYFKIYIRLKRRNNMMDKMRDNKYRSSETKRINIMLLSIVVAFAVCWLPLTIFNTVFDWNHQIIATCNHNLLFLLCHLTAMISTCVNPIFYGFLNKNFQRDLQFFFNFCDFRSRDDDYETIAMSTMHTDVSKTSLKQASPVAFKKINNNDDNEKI
NPY2 pot ag: human NPY-Y2 potentiation or agonism, primary screen; P49146; cells expressing NPY-Y2, potentiator/agonist read-out; activation, % at 3.6 µM; 220,000 tested, 0.45% active; AID 1359; in the data active = activation above about 27%;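 also: cells stimulated with NPY near EC25 plus isoproterenol at EC100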
NPY-Y1 antag: NPY-Y1 (human) receptor antagonism. 200,000 tested, 1% active. AID 1040. inhibition, % at 3.6 µM. P25929. HEK293-CNG Y1 cells, membrane potential fluorescence; NPY at EC95, then isoproterenol;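 active = inhibition above the campaign mean inhibition of all tested compounds plus 3 SD, cut at about 20% in these data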
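Assay system: HEK293 cells with Y1 receptor plus CNG channel | Probe or stimulus: NPY (25 nM), isoproterenol (1 µM), Ro 20-1724 (25 µM) | Timing: Compound incubation 1 h at room temperature, readout 45 min post-stimulation | Measured by: Membrane-potential fluorescent dye readout | Benchmarks: High control isoproterenol alone, low control NPY with isoproterenol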
Tb hexokinase: T. brucei hexokinase 1 inhibition | recombinant TbHK1, G6PDH-coupled NADH A340 | inhibition, % at 10 µM | 220,000 tested, 0.11% active | AID 1430;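 active = inhibition of 50% or more in the single-dose primary screen; inactive = inhibition below 50%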
NPY-Y2 antag: NPY-Y2 (human) receptor antagonism; NPY-Y2 expressing cells, antagonist mode; 140,000 tested, 0.99% active; AID 793; inhibition, % at 2.7 µM
Calpain2 inh: calpain II (pig) inhibition. purified calpain II, fluorogenic peptide substrate, 30 min. inhibition, % at 16 µM. 220,000 tested, 0.37% active;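 active = inhibition above about 50%, limit read from the data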
NPY1 antag conf: human NPY-Y1 antagonism, confirmation; AID 1254; 1,200 tested, 21% active; inhibition, % at 3.6 µM; shares compounds with NPY-Y1 antag; HEK293-CNG NPY-Y1, membrane potential fluorescence, cAMP; NPY challenge against isoproterenol-raised cAMP; in the data active = inhibition above about 20%
NPY-Y2 antag ct: antagonizes human NPY-Y2, counter-screen to NPY-Y1 antagonists; 1,200 tested, 28% active; shares compounds with NPY-Y1 antag; inhibition, % at 3.6 µM; HEK293 NPY-Y2 CNG membrane potential fluorescence, antagonism; cells given NPY, then isoproterenol
Each line names hits and unclear results; the compound was inactive in the other large screens (follow-up assays come after a bar, where shown). Rule as the data show it, unless noted: active = inhibition above about 17%; inactive = the rest.

COC(=O)c1ccc(C2C(Oc3ccc(OC)cc3)C(=O)N2CCc2ccc(F)cc2)cc1 (configuration not stated)	NPY-Y1 antag 21.5 | NPY1 antag conf inactive | NPY-Y2 antag ct inactive
COc1ccc(Oc2cn[nH]c2-c2ccc(O)cc2O)cc1	NPY-Y1 antag 61.4 | NPY1 antag conf 40.2 | NPY-Y2 antag ct inactive
COc1ccc(C2Nc3ccccc3C(=O)N2Cc2ccco2)cc1CN1C(=O)c2ccccc2C1=O (configuration not stated)	none
O=C(Nc1cccc(F)c1)N1CCCC(CNS(=O)(=O)Cc2ccccc2)C1 (configuration not stated)	none (no result: NPY-Y2 antag)
COc1ccccc1CCNC(=O)CSc1ccc(-c2ccco2)nn1	NPY-Y1 antag 22.0 (no result: NPY-Y2 antag) | NPY1 antag conf inactive | NPY-Y2 antag ct inactive
Cn1nc(NC(=O)CC23CC4CC(CC(C4)C2)C3)c2c(F)cccc21	none (no result: NPY-Y1 antag, NPY-Y2 antag)
O=C(Cc1ccccc1)Nc1ccccc1N1CCN(c2ccccc2)CC1	NPY-Y1 antag 22.4 | NPY1 antag conf inactive | NPY-Y2 antag ct inactive
COc1ccc(CC2(CO)CCN(CC3=CC[C@H]4C[C@@H]3C4(C)C)CC2)cc1	NPY-Y1 antag 22.2 (no result: NPY-Y2 antag) | NPY1 antag conf inactive | NPY-Y2 antag ct inactive
COc1ccc(-n2nc(C(=O)c3cccs3)cc(-c3nc4ccccc4[nH]3)c2=N)cc1	none
Cc1ccc2cc(CCNS(=O)(=O)c3ccc(F)cc3)c(=O)[nH]c2c1C	none (no result: NPY-Y2 antag)
COc1ccc(NC(=O)CCCc2c[nH]c3ccccc23)cc1OC	none
NC(=O)CSc1nnc(-c2ccccn2)n1Cc1ccco1	none (no result: NPY-Y1 antag, NPY-Y2 antag)
O=C(N1CCN(c2ccc(F)cc2)CC1)C12CC3CC(CC(C3)C1)C2	none
Nc1ccccc1-n1cccc1	none (no result: NPY-Y1 antag, NPY-Y2 antag)
O=C(Nc1c2c(nn1-c1ccc(F)cc1)CS(=O)(=O)C2)C12CC3CC(CC(C3)C1)C2	NPY-Y1 antag 33.3 | NPY1 antag conf inactive | NPY-Y2 antag ct inactive
CN(C)c1ccc2c3c(ccc(N(C)C)c13)C(=O)OC2	none (no result: NPY-Y1 antag, NPY-Y2 antag)
OCC1(CCCc2ccccc2)CCN(C2CCSCC2)CC1	NPY-Y1 antag 25.0 (no result: NPY-Y2 antag) | NPY1 antag conf inactive | NPY-Y2 antag ct inactive
Cc1cc(N)n(-c2ccc(Oc3ccccc3)c(S(=O)(=O)O)c2)n1	none (no result: NPY-Y2 antag)
O=S(=O)(c1ccccc1)N1CCN(C2CCCCCCC2)CC1	none
CN(C)c1ccnc(N(Cc2ccccc2)Cc2ccccc2)c1C#N	NPY-Y1 antag 38.7 | NPY1 antag conf 47.8 | NPY-Y2 antag ct 82.9
CCCCn1c(SCC(=O)N2CCC(C)CC2)nc2ccsc2c1=O	NPY-Y1 antag 20.8 | NPY1 antag conf inactive | NPY-Y2 antag ct inactive
CC(=O)n1cc([C@@H]2C=C(C(=O)Nc3ccccc3)O[C@H](OCc3ccc(CO)cc3)C2)c2ccccc21	NPY-Y1 antag 34.3 (no result: NPY-Y2 antag) | NPY1 antag conf inactive | NPY-Y2 antag ct inactive
COc1ccccc1OCC(=O)Nc1cccc(-c2nc3ccccc3o2)c1	NPY-Y1 antag 20.2 | NPY1 antag conf inactive | NPY-Y2 antag ct inactive
Cc1cc(C(=O)OCCN2C(=O)c3ccccc3C2=O)c2ccccc2n1	NPY-Y1 antag 24.5 | NPY1 antag conf inactive | NPY-Y2 antag ct inactive
Cc1ccc(C(=O)Nc2nc(=O)[nH]s2)cc1	none (no result: NPY-Y2 antag)
O=C(Nc1ccccc1N1CCN(c2ccccc2)CC1)c1ccccc1F	NPY-Y1 antag 36.4 (no result: NPY-Y2 antag) | NPY1 antag conf inactive | NPY-Y2 antag ct inactive
CCN(CC)c1ncnc2scc(C3COc4ccccc4O3)c12 (configuration not stated)	NPY-Y1 antag 38.0 | NPY1 antag conf inactive | NPY-Y2 antag ct inactive
COC(=O)/C(=N/Nc1ccccc1C)N1CCCc2ccccc21	NPY-Y1 antag 35.8 | NPY1 antag conf inactive | NPY-Y2 antag ct inactive
COC(=O)c1cc2c(ccn2-c2ccc(F)cc2)n1Cc1ccc(OC)cc1	NPY-Y1 antag 24.5 | NPY1 antag conf inactive | NPY-Y2 antag ct inactive
C=CCOC(=O)/C(=C\c1ccc(OC)cc1)NC(=O)c1ccco1	NPY-Y1 antag 88.6 | NPY1 antag conf inactive | NPY-Y2 antag ct inactive
Cc1ccc(NC(=O)c2ccccc2)cc1	none

Bioassay records as filed in PubChem.
